Test results taken from ChEMBL document CHEMBL1144933, “Novel bioactive and stable neurotensin peptide analogues capable of delivering radiopharmaceuticals and molecular beacons to tumors” (J Med Chem, 2003).
Where a SMILES comes first, the peptide text is derived from it. [ ]: non-standard residue; d: D form. The star is where a group is joined. Gly(1-amidinopiperidin-4-yl) = N=C(N)N1CCC([C@H](N)C(=O)O)CC1; DTPA = O=C(O)CN(CCN(CC(=O)O)CC(=O)O)CCN(CC(=O)O)CC(=O)*; Gly(piperidin-4-yl) = N[C@H](C(=O)O)C1CCNCC1; Tle = CC(C)(C)[C@H](N)C(=O)O

Assays:
Mus musculus [1] = assay: Biodistribution of [111In]DTPA-NT in HT-29 tumor implanted SCID mice kidneys at 1 h postinjection; assay type: ADME, organism-based, Kidney; details: in vivo
Procedure, shortened: (§1)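 Male SCID mice bore HT29 xenografts from 1 × 10^6 cells given s.c. in both rear flanks. Tumours reached about 0.3 g by day 14. Under Metofane anaesthesia, mice received 20 μL (10 μCi) of 111In-DTPA-NT analogue (1400 Ci/mmol) via the jugular vein. Groups of n = 3 were killed by cervical dislocation at 1 and 4 h. Blood and tissues were gamma-counted and reported as %ID/g ± SE.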

Mus musculus [2] = assay: Biodistribution of [111In]DTPA-NT in HT-29 tumor implanted SCID mice muscle at 4 h postinjection; assay type: ADME, organism-based, Muscle tissue; details: in vivo; procedure, shortened: as §1
Mus musculus [3] = assay: Biodistribution of [111In]DTPA-NT in HT-29 tumor implanted SCID mice liver at 1 h postinjection; assay type: ADME, organism-based; details: in vivo; procedure, shortened: as §1
Mus musculus [4] = assay: Biodistribution of [111In]-DTPA-NT in HT-29 tumor implanted SCID mice pancreas at 4 hr postinjection LSA administration; assay type: ADME, organism-based; details: in vivo
Procedure, shortened: (§2)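 Receptor-blocking (low specific activity) arm in male SCID mice with s.c. HT29 flank xenografts of about 0.3 g. Two animals received the same activity (10 μCi, jugular vein) diluted with cold NT to 0.5 Ci/mmol. Tissues were collected after cervical dislocation, radioassayed, and expressed as %ID/g.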

Mus musculus [5] = assay: Biodistribution of [111In]DTPA-NT in HT-29 tumor implanted SCID mice tumor at 1 h postinjection; assay type: ADME, organism-based; details: in vivo; procedure, shortened: as §1
Mus musculus [6] = assay: Biodistribution of [111In]-DTPA-NT in HT-29 tumor implanted SCID mice blood at 4 hr postinjection LSA administration; assay type: ADME, organism-based; details: in vivo; procedure, shortened: as §2
Mus musculus [7] = assay: Biodistribution of [111In]-DTPA-NT in HT-29 tumor implanted SCID mice tumor at 4 hr postinjection; assay type: ADME, organism-based; details: in vivo; procedure, shortened: as §1
Mus musculus [8] = assay: Biodistribution of [111In]DTPA-NT in HT-29 tumor implanted SCID mice muscle at 1 h postinjection; assay type: ADME, organism-based, Muscle tissue; details: in vivo; procedure, shortened: as §1
Mus musculus [9] = assay: Biodistribution of [111In]-DTPA-NT in HT-29 tumor implanted SCID mice spleen at 1 hr postinjection; assay type: ADME, organism-based; details: in vivo; procedure, shortened: as §1
Mus musculus [10] = assay: Biodistribution of [111In]-DTPA-NT in HT-29 tumor implanted SCID mice spleen at 4 hr postinjection LSA administration; assay type: ADME, organism-based; details: in vivo; procedure, shortened: as §2
Mus musculus [11] = assay: Biodistribution of [111In]DTPA-NT in HT-29 tumor implanted SCID mice spleen at 4 h postinjection; assay type: ADME, organism-based; details: in vivo; procedure, shortened: as §1
[12] = molecular target: Neurotensin receptor type 1 (Homo sapiens, UniProt P30989); assay: Binding affinity towards neurotensin receptor in membranes prepared from HT-29 cell line, relative to [111In]-labeled neurotensin peptide
Mus musculus [13] = assay: Biodistribution of [111In]-DTPA-NT in HT-29 tumor implanted SCID mice kidneys at 4 hr postinjection LSA administration; assay type: ADME, organism-based, Kidney; details: in vivo; procedure, shortened: as §2
Mus musculus [14] = assay: Biodistribution of [111In]DTPA-NT in HT-29 tumor implanted SCID mice blood at 1 h postinjection; assay type: ADME, organism-based; details: in vivo; procedure, shortened: as §1
Mus musculus [15] = assay: Biodistribution of [111In]-DTPA-NT in HT-29 tumor implanted SCID mice pancreas at 4 h postinjection; assay type: ADME, organism-based; details: in vivo; procedure, shortened: as §1
Mus musculus [16] = assay: Biodistribution of [111In]DTPA-NT in HT-29 tumor implanted SCID mice pancreas at 1 h postinjection; assay type: ADME, organism-based; details: in vivo; procedure, shortened: as §1
Mus musculus [17] = assay: Biodistribution of [111In]DTPA-NT in HT-29 tumor implanted SCID mice blood at 4 h postinjection; assay type: ADME, organism-based; details: in vivo; procedure, shortened: as §1
Mus musculus [18] = assay: Biodistribution of [111In]DTPA-NT in HT-29 tumor implanted SCID mice kidneys at 4 h postinjection; assay type: ADME, organism-based, Kidney; details: in vivo; procedure, shortened: as §1
Mus musculus [19] = assay: Biodistribution of [111In]DTPA-NT in HT-29 tumor implanted SCID mice liver at 4 h postinjection; assay type: ADME, organism-based; details: in vivo; procedure, shortened: as §1
Mus musculus [20] = assay: Biodistribution of [111In]DTPA-NT in HT-29 tumor implanted SCID mice tumor at 4 h postinjection LSA administration; assay type: ADME, organism-based; details: in vivo; procedure, shortened: as §2
Mus musculus [21] = assay: Biodistribution of [111In]-DTPA-NT in HT-29 tumor implanted SCID mice muscle at 4 hr postinjection LSA administration; assay type: ADME, organism-based, Muscle tissue; details: in vivo; procedure, shortened: as §2
Mus musculus [22] = assay: Biodistribution of [111In]-DTPA-NT in HT-29 tumor implanted SCID mice liver at 4 hr postinjection LSA administration; assay type: ADME, organism-based; details: in vivo; procedure, shortened: as §2

Sequence of Neurotensin receptor type 1 (P30989 whole entry): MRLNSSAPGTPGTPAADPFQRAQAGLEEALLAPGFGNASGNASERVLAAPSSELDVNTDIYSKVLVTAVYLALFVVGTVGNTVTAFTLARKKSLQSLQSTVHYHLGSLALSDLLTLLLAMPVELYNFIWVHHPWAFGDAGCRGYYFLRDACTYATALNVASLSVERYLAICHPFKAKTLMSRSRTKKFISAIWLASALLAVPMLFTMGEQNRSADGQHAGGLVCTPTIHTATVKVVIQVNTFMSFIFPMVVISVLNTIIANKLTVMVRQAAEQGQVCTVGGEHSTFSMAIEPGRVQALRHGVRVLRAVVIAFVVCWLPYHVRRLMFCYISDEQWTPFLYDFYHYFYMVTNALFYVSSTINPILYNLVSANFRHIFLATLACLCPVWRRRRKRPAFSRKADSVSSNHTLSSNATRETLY

ID/g tissue (Mus musculus [1]): 6.141%
ID/g tissue (Mus musculus [2]): 0.021%
ID/g tissue (Mus musculus [3]): 0.203%
ID/g tissue (Mus musculus [4]): 0.051%
ID/g tissue (Mus musculus [5]): 2.831%
ID/g tissue (Mus musculus [6]): 0.027%
ID/g tissue (Mus musculus [7]): 2.177%
ID/g tissue (Mus musculus [8]): 0.092%
ID/g tissue (Mus musculus [9]): 0.18%
ID/g tissue (Mus musculus [10]): 0.088%
ID/g tissue (Mus musculus [11]): 0.085%
IC50 [12]: 0.3 nM
ID/g tissue (Mus musculus [13]): 5.725%
ID/g tissue (Mus musculus [14]): 0.416%
ID/g tissue (Mus musculus [15]): 0.03%
ID/g tissue (Mus musculus [16]): 0.152%
ID/g tissue (Mus musculus [17]): 0.03%
ID/g tissue (Mus musculus [18]): 4.841%
ID/g tissue (Mus musculus [19]): 0.133%
ID/g tissue (Mus musculus [20]): 0.263%
ID/g tissue (Mus musculus [21]): 0.03%
ID/g tissue (Mus musculus [22]): 0.168%
Structure (SMILES): CC(C)C[C@H](NC(=O)[C@@H](NC(=O)[C@H](Cc1ccc(O)cc1)NC(=O)[C@@H]1CCCN1C(=O)[C@H](CCCN=C(N)N)NC(=O)[C@@H](NC(=O)[C@@H]1CCCN1C(=O)[C@@H](NC(=O)CN(CCN(CCN(CC(=O)O)CC(=O)O)CC(=O)O)CC(=O)O)C1CCNCC1)C1CCN(C(=N)N)CC1)C(C)(C)C)C(=O)O ({DTPA}-[Gly(piperidin-4-yl)]P[Gly(1-amidinopiperidin-4-yl)]RPY[Tle]L-OH)
